ChEMBL document CHEMBL2057112, “Enamino-oxindole HIV protease inhibitors” (Bioorg Med Chem Lett, 2012)

System: Human immunodeficiency virus 1
Assay: Antiviral activity against Human immunodeficiency virus 1 HXB2 expressing protease M9 mutant infected in human MT4 cells after 5 days by MTT assay
Type: functional, organism-based
Conditions: Human immunodeficiency virus 1, HXB2, MT4, 120 h

| SMILES | IC50 |
| --- | --- |
| CC(C)CN(C[C@@H](O)[C@H](Cc1ccccc1)NC(=O)O[C@H]1CO[C@H]2OCC[C@H]21)S(=O)(=O)c1ccc2c(c1)C(=CNCCNc1ccccc1)C(=O)N2 (mixture of isomers) | 80 nM |
| COCCNC=C1C(=O)Nc2ccc(S(=O)(=O)N(CC(C)C)C[C@@H](O)[C@H](Cc3ccccc3)NC(=O)O[C@H]3CO[C@H]4OCC[C@H]43)cc21 (mixture of isomers) | 42 nM |
| CC(C)CN(C[C@@H](O)[C@H](Cc1ccccc1)NC(=O)O[C@H]1CO[C@H]2OCC[C@H]21)S(=O)(=O)c1ccc2c(c1)C(=CNCCO)C(=O)N2 (mixture of isomers) | 800 nM |
| CC(C)CN(C[C@@H](O)[C@H](Cc1ccccc1)NC(=O)O[C@H]1CO[C@H]2OCC[C@H]21)S(=O)(=O)c1ccc2c(c1)C(=CNCCc1ccccc1)C(=O)N2 (mixture of isomers) | 28 nM |
| CC(C)CN(C[C@@H](O)[C@H](Cc1ccccc1)NC(=O)O[C@H]1CO[C@H]2OCC[C@H]21)S(=O)(=O)c1ccc2c(c1)C(=CNCc1ccc3ccccc3n1)C(=O)N2 (mixture of isomers) | 23 nM |

System: Human immunodeficiency virus 1
Assay: Antiviral activity against Human immunodeficiency virus 1 HXB2 expressing protease M3 mutant infected in human MT4 cells after 5 days by MTT assay
Type: functional, organism-based
Conditions: Human immunodeficiency virus 1, HXB2, MT4, 120 h
Outline: (§1)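 MT-4 cells (AIDS Research and Reference Reagent Program) exposed to 50% tissue culture infective doses (TCID₅₀) of virus with various concentrations of test compound for 5 days. MTT solution then added and absorbance measured. Mutant strains carry 10–17 resistance mutations with phenotypic resistance to marketed PIs; all include I84V except M7. IC₅₀ reported.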

| SMILES | IC50 |
| --- | --- |
| CC(C)CN(C[C@@H](O)[C@H](Cc1ccccc1)NC(=O)O[C@H]1CO[C@H]2OCC[C@H]21)S(=O)(=O)c1ccc2c(c1)C(=CNCc1ccc3ccccc3n1)C(=O)N2 (mixture of isomers) | 21 nM |

System: not listed separately
Assay: Inhibition of wild type Human immunodeficiency virus protease expressed in Escherichia coli using ArgGlu(EDANS)SerGlnAsnTyrProIleValGlnLys(DABCYL)Arg as substrate preincubated with compound for 0.5 to 1 min measured by fluorometric analysis at pH 6.5
Conditions: not given

| SMILES | Ki |
| --- | --- |
| CC(C)CN(C[C@@H](O)[C@H](Cc1ccccc1)NC(=O)O[C@H]1CO[C@H]2OCC[C@H]21)S(=O)(=O)c1ccc2c(c1)C(=CNCCNc1ccccc1)C(=O)N2 (mixture of isomers) | < 0.1 nM |
| COCCNC=C1C(=O)Nc2ccc(S(=O)(=O)N(CC(C)C)C[C@@H](O)[C@H](Cc3ccccc3)NC(=O)O[C@H]3CO[C@H]4OCC[C@H]43)cc21 (mixture of isomers) | 0.11 nM |
| CC(C)CN(C[C@@H](O)[C@H](Cc1ccccc1)NC(=O)O[C@H]1CO[C@H]2OCC[C@H]21)S(=O)(=O)c1ccc2c(c1)C(=CNCCO)C(=O)N2 (mixture of isomers) | < 0.1 nM |
| CC(C)CN(C[C@@H](O)[C@H](Cc1ccccc1)NC(=O)O[C@H]1CO[C@H]2OCC[C@H]21)S(=O)(=O)c1ccc2c(c1)C(=CNCCc1ccccc1)C(=O)N2 (mixture of isomers) | < 0.1 nM |
| CC(C)CN(C[C@@H](O)[C@H](Cc1ccccc1)NC(=O)O[C@H]1CO[C@H]2OCC[C@H]21)S(=O)(=O)c1ccc2c(c1)C(=CNCc1ccc3ccccc3n1)C(=O)N2 (mixture of isomers) | 0.1 nM |

System: Human immunodeficiency virus 1
Assay: Antiviral activity against Human immunodeficiency virus 1 HXB2 expressing protease M6 mutant infected in human MT4 cells after 5 days by MTT assay
Type: functional, organism-based
Conditions: Human immunodeficiency virus 1, HXB2, MT4, 120 h
Outline: as §1

| SMILES | IC50 |
| --- | --- |
| CC(C)CN(C[C@@H](O)[C@H](Cc1ccccc1)NC(=O)O[C@H]1CO[C@H]2OCC[C@H]21)S(=O)(=O)c1ccc2c(c1)C(=CNCc1ccc3ccccc3n1)C(=O)N2 (mixture of isomers) | 25 nM |

System: Human immunodeficiency virus 1
Assay: Antiviral activity against Human immunodeficiency virus 1 HXB2 expressing protease M8 mutant infected in human MT4 cells after 5 days by MTT assay
Type: functional, organism-based
Conditions: Human immunodeficiency virus 1, HXB2, MT4, 120 h

| SMILES | IC50 |
| --- | --- |
| CC(C)CN(C[C@@H](O)[C@H](Cc1ccccc1)NC(=O)O[C@H]1CO[C@H]2OCC[C@H]21)S(=O)(=O)c1ccc2c(c1)C(=CNCCNc1ccccc1)C(=O)N2 (mixture of isomers) | 160 nM |
| CC(C)CN(C[C@@H](O)[C@H](Cc1ccccc1)NC(=O)O[C@H]1CO[C@H]2OCC[C@H]21)S(=O)(=O)c1ccc2c(c1)C(=CNCCc1ccccc1)C(=O)N2 (mixture of isomers) | 61 nM |
| CC(C)CN(C[C@@H](O)[C@H](Cc1ccccc1)NC(=O)O[C@H]1CO[C@H]2OCC[C@H]21)S(=O)(=O)c1ccc2c(c1)C(=CNCc1ccc3ccccc3n1)C(=O)N2 (mixture of isomers) | 34 nM |

System: Human immunodeficiency virus 1
Assay: Antiviral activity against Human immunodeficiency virus 1 HXB2 expressing wild type protease infected in human MT4 cells after 5 days by MTT assay
Type: functional, organism-based
Conditions: Human immunodeficiency virus 1, HXB2, MT4, 120 h

| SMILES | IC50 |
| --- | --- |
| CC(C)CN(C[C@@H](O)[C@H](Cc1ccccc1)NC(=O)O[C@H]1CO[C@H]2OCC[C@H]21)S(=O)(=O)c1ccc2c(c1)C(=CNCCNc1ccccc1)C(=O)N2 (mixture of isomers) | > 80 nM |
| COCCNC=C1C(=O)Nc2ccc(S(=O)(=O)N(CC(C)C)C[C@@H](O)[C@H](Cc3ccccc3)NC(=O)O[C@H]3CO[C@H]4OCC[C@H]43)cc21 (mixture of isomers) | 70 nM |
| CC(C)CN(C[C@@H](O)[C@H](Cc1ccccc1)NC(=O)O[C@H]1CO[C@H]2OCC[C@H]21)S(=O)(=O)c1ccc2c(c1)C(=CNCCO)C(=O)N2 (mixture of isomers) | > 400 nM |
| CC(C)CN(C[C@@H](O)[C@H](Cc1ccccc1)NC(=O)O[C@H]1CO[C@H]2OCC[C@H]21)S(=O)(=O)c1ccc2c(c1)C(=CNCCc1ccccc1)C(=O)N2 (mixture of isomers) | 22 nM |
| CC(C)CN(C[C@@H](O)[C@H](Cc1ccccc1)NC(=O)O[C@H]1CO[C@H]2OCC[C@H]21)S(=O)(=O)c1ccc2c(c1)C(=CNCc1ccc3ccccc3n1)C(=O)N2 (mixture of isomers) | 35 nM |

System: Human immunodeficiency virus 1
Assay: Antiviral activity against Human immunodeficiency virus 1 HXB2 expressing protease M4 mutant infected in human MT4 cells after 5 days by MTT assay
Type: functional, organism-based
Conditions: Human immunodeficiency virus 1, HXB2, MT4, 120 h
Outline: as §1

| SMILES | IC50 |
| --- | --- |
| CC(C)CN(C[C@@H](O)[C@H](Cc1ccccc1)NC(=O)O[C@H]1CO[C@H]2OCC[C@H]21)S(=O)(=O)c1ccc2c(c1)C(=CNCc1ccc3ccccc3n1)C(=O)N2 (mixture of isomers) | 40 nM |

System: not listed separately
Assay: Inhibition of Human immunodeficiency virus protease M8 mutant expressed in Escherichia coli using ArgGlu(EDANS)SerGlnAsnTyrProIleValGlnLys(DABCYL)Arg as substrate preincubated with compound for 0.5 to 1 min measured by fluorometric analysis at pH 6.5
Conditions: not given

| SMILES | Ki |
| --- | --- |
| CC(C)CN(C[C@@H](O)[C@H](Cc1ccccc1)NC(=O)O[C@H]1CO[C@H]2OCC[C@H]21)S(=O)(=O)c1ccc2c(c1)C(=CNCCNc1ccccc1)C(=O)N2 (mixture of isomers) | 0.39 nM |
| COCCNC=C1C(=O)Nc2ccc(S(=O)(=O)N(CC(C)C)C[C@@H](O)[C@H](Cc3ccccc3)NC(=O)O[C@H]3CO[C@H]4OCC[C@H]43)cc21 (mixture of isomers) | < 0.1 nM |
| CC(C)CN(C[C@@H](O)[C@H](Cc1ccccc1)NC(=O)O[C@H]1CO[C@H]2OCC[C@H]21)S(=O)(=O)c1ccc2c(c1)C(=CNCCO)C(=O)N2 (mixture of isomers) | 0.11 nM |
| CC(C)CN(C[C@@H](O)[C@H](Cc1ccccc1)NC(=O)O[C@H]1CO[C@H]2OCC[C@H]21)S(=O)(=O)c1ccc2c(c1)C(=CNCCc1ccccc1)C(=O)N2 (mixture of isomers) | 0.17 nM |
| CC(C)CN(C[C@@H](O)[C@H](Cc1ccccc1)NC(=O)O[C@H]1CO[C@H]2OCC[C@H]21)S(=O)(=O)c1ccc2c(c1)C(=CNCc1ccc3ccccc3n1)C(=O)N2 (mixture of isomers) | < 0.1 nM |

System: not listed separately
Assay: Inhibition of Human immunodeficiency virus protease M9 mutant expressed in Escherichia coli using ArgGlu(EDANS)SerGlnAsnTyrProIleValGlnLys(DABCYL)Arg as substrate preincubated with compound for 0.5 to 1 min measured by fluorometric analysis at pH 6.5
Conditions: not given

| SMILES | Ki |
| --- | --- |
| CC(C)CN(C[C@@H](O)[C@H](Cc1ccccc1)NC(=O)O[C@H]1CO[C@H]2OCC[C@H]21)S(=O)(=O)c1ccc2c(c1)C(=CNCCNc1ccccc1)C(=O)N2 (mixture of isomers) | < 0.3 nM |
| COCCNC=C1C(=O)Nc2ccc(S(=O)(=O)N(CC(C)C)C[C@@H](O)[C@H](Cc3ccccc3)NC(=O)O[C@H]3CO[C@H]4OCC[C@H]43)cc21 (mixture of isomers) | < 0.3 nM |
| CC(C)CN(C[C@@H](O)[C@H](Cc1ccccc1)NC(=O)O[C@H]1CO[C@H]2OCC[C@H]21)S(=O)(=O)c1ccc2c(c1)C(=CNCCO)C(=O)N2 (mixture of isomers) | < 0.3 nM |
| CC(C)CN(C[C@@H](O)[C@H](Cc1ccccc1)NC(=O)O[C@H]1CO[C@H]2OCC[C@H]21)S(=O)(=O)c1ccc2c(c1)C(=CNCCc1ccccc1)C(=O)N2 (mixture of isomers) | < 0.3 nM |
| CC(C)CN(C[C@@H](O)[C@H](Cc1ccccc1)NC(=O)O[C@H]1CO[C@H]2OCC[C@H]21)S(=O)(=O)c1ccc2c(c1)C(=CNCc1ccc3ccccc3n1)C(=O)N2 (mixture of isomers) | < 0.3 nM |

System: Human immunodeficiency virus 1
Assay: Antiviral activity against Human immunodeficiency virus 1 HXB2 expressing protease M10 mutant infected in human MT4 cells after 5 days by MTT assay
Type: functional, organism-based
Conditions: Human immunodeficiency virus 1, HXB2, MT4, 120 h

| SMILES | IC50 |
| --- | --- |
| CC(C)CN(C[C@@H](O)[C@H](Cc1ccccc1)NC(=O)O[C@H]1CO[C@H]2OCC[C@H]21)S(=O)(=O)c1ccc2c(c1)C(=CNCCNc1ccccc1)C(=O)N2 (mixture of isomers) | 120 nM |
| COCCNC=C1C(=O)Nc2ccc(S(=O)(=O)N(CC(C)C)C[C@@H](O)[C@H](Cc3ccccc3)NC(=O)O[C@H]3CO[C@H]4OCC[C@H]43)cc21 (mixture of isomers) | 48 nM |
| CC(C)CN(C[C@@H](O)[C@H](Cc1ccccc1)NC(=O)O[C@H]1CO[C@H]2OCC[C@H]21)S(=O)(=O)c1ccc2c(c1)C(=CNCCO)C(=O)N2 (mixture of isomers) | 400 nM |
| CC(C)CN(C[C@@H](O)[C@H](Cc1ccccc1)NC(=O)O[C@H]1CO[C@H]2OCC[C@H]21)S(=O)(=O)c1ccc2c(c1)C(=CNCCc1ccccc1)C(=O)N2 (mixture of isomers) | 110 nM |
| CC(C)CN(C[C@@H](O)[C@H](Cc1ccccc1)NC(=O)O[C@H]1CO[C@H]2OCC[C@H]21)S(=O)(=O)c1ccc2c(c1)C(=CNCc1ccc3ccccc3n1)C(=O)N2 (mixture of isomers) | 27 nM |

System: not listed separately
Assay: Inhibition of Human immunodeficiency virus protease M10 mutant expressed in Escherichia coli using ArgGlu(EDANS)SerGlnAsnTyrProIleValGlnLys(DABCYL)Arg as substrate preincubated with compound for 0.5 to 1 min measured by fluorometric analysis at pH 6.5
Conditions: not given

| SMILES | Ki |
| --- | --- |
| CC(C)CN(C[C@@H](O)[C@H](Cc1ccccc1)NC(=O)O[C@H]1CO[C@H]2OCC[C@H]21)S(=O)(=O)c1ccc2c(c1)C(=CNCCNc1ccccc1)C(=O)N2 (mixture of isomers) | 3 nM |
| COCCNC=C1C(=O)Nc2ccc(S(=O)(=O)N(CC(C)C)C[C@@H](O)[C@H](Cc3ccccc3)NC(=O)O[C@H]3CO[C@H]4OCC[C@H]43)cc21 (mixture of isomers) | 1.2 nM |
| CC(C)CN(C[C@@H](O)[C@H](Cc1ccccc1)NC(=O)O[C@H]1CO[C@H]2OCC[C@H]21)S(=O)(=O)c1ccc2c(c1)C(=CNCCO)C(=O)N2 (mixture of isomers) | < 1 nM |
| CC(C)CN(C[C@@H](O)[C@H](Cc1ccccc1)NC(=O)O[C@H]1CO[C@H]2OCC[C@H]21)S(=O)(=O)c1ccc2c(c1)C(=CNCCc1ccccc1)C(=O)N2 (mixture of isomers) | 1.3 nM |
| CC(C)CN(C[C@@H](O)[C@H](Cc1ccccc1)NC(=O)O[C@H]1CO[C@H]2OCC[C@H]21)S(=O)(=O)c1ccc2c(c1)C(=CNCc1ccc3ccccc3n1)C(=O)N2 (mixture of isomers) | < 1 nM |
